Columns and labels:
[1] = test system: PC-3; assay: Potency index, ratio of IC50 for 3',4'-dimethoxyflavonol to IC50 for test compound against human PC3 cells; type: functional
In short: (§1)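 IC50 from WST-1 proliferation assay in PC-3 (androgen-insensitive) and LNCaP (androgen-sensitive) cells after 3-day exposure at five concentrations, DMSO vehicle control, quercetin positive control. IC50 derived from dose-response curves, mean ± SEM. The index is the parent flavonol IC50 divided by the test compound IC50.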

[2] = test system: LNCaP; assay: Potency index, ratio of IC50 for 3',4'-dimethoxyflavonol to IC50 for test compound against human LNCAP cells; type: functional; in short: as §1
[3] = test system: PC-3; assay: Induction of apoptosis is human PC3 cells assessed as live cells at 1 uM after 16 hrs by F2N12S/CYTOX AADvanced double-staining based by flow cytometry (reference value: 88%); type: functional
[4] = test system: PC-3; assay: Induction of apoptosis is human PC3 cells assessed as early apoptotic cells at 1 uM after 16 hrs by F2N12S/CYTOX AADvanced double-staining based by flow cytometry (reference value: 3%); type: functional
[5] = test system: PC-3; assay: Induction of apoptosis is human PC3 cells assessed as early apoptotic cells after 16 hrs by F2N12S/CYTOX AADvanced double-staining based by flow cytometry relative to control; type: functional, cell-based
[6] = test system: PC-3; assay: Induction of apoptosis is human PC3 cells assessed as early apoptotic cells at 30 uM after 16 hrs by F2N12S/CYTOX AADvanced double-staining based by flow cytometry (reference value: 3%); type: functional
[7] = test system: PC-3; assay: Induction of apoptosis is human PC3 cells assessed as live cells at 100 uM after 16 hrs by F2N12S/CYTOX AADvanced double-staining based by flow cytometry (reference value: 88%); type: functional
[8] = test system: PC-3; assay: Cell cycle arrest in human PC3 cells assessed as accumulation in G0/G1 phase at 10 uM after 20 hrs by propidium iodide staining-based flow cytometry (reference value: 63.7%); type: functional
[9] = test system: PC-3; assay: Induction of apoptosis is human PC3 cells assessed as early apoptotic cells at 50 uM after 16 hrs by F2N12S/CYTOX AADvanced double-staining based by flow cytometry (reference value: 3%); type: functional
[10] = test system: PC-3; assay: Induction of apoptosis is human PC3 cells assessed as live cells at 20 uM after 16 hrs by F2N12S/CYTOX AADvanced double-staining based by flow cytometry (reference value: 88%); type: functional
[11] = test system: PC-3; assay: Induction of apoptosis is human PC3 cells assessed as late apoptotic/necrotic cells at 30 uM after 16 hrs by F2N12S/CYTOX AADvanced double-staining based by flow cytometry (reference value: 9%); type: functional
[12] = test system: PC-3; assay: Induction of apoptosis is human PC3 cells assessed as late apoptotic/necrotic cells at 5 uM after 16 hrs by F2N12S/CYTOX AADvanced double-staining based by flow cytometry (reference value: 9%); type: functional
[13] = test system: PC-3; assay: Cell cycle arrest in human PC3 cells assessed as accumulation in G0/G1 phase at 10 uM after 24 hrs by propidium iodide staining-based flow cytometry (reference value: 69.4%); type: functional
[14] = test system: PC-3; assay: Induction of apoptosis is human PC3 cells assessed as late apoptotic/necrotic cells at 1 uM after 16 hrs by F2N12S/CYTOX AADvanced double-staining based by flow cytometry (reference value: 9%); type: functional
[15] = test system: PC-3; assay: Induction of apoptosis is human PC3 cells assessed as early apoptotic cells at 100 uM after 16 hrs byF2N12S/CYTOX AADvanced double-staining based by flow cytometry (reference value: 3%); type: functional
[16] = test system: PC-3; assay: Cell cycle arrest in human PC3 cells assessed as accumulation in G2/M phase at 10 uM after 20 hrs by propidium iodide staining-based flow cytometry (reference value: 17.4%); type: functional
[17] = test system: PC-3; assay: Induction of apoptosis is human PC3 cells assessed as live cells at 10 uM after 16 hrs by F2N12S/CYTOX AADvanced double-staining based by flow cytometry (reference value: 88%); type: functional
[18] = test system: PC-3; assay: Induction of apoptosis is human PC3 cells assessed as late apoptotic/necrotic cells at 50 uM after 16 hrs by F2N12S/CYTOX AADvanced double-staining based by flow cytometry (reference value: 9%); type: functional
[19] = test system: PWR-1E; assay: Cytotoxicity against human PWR-1E cells assessed as inhibition of cell proliferation at 10 to 50 uM after 3 days by WST1 assay; type: cell-based; details: 72 h
[20] = test system: PC-3; assay: Cell cycle arrest in human PC3 cells assessed as accumulation in G2/M phase at 10 uM after 24 hrs by propidium iodide staining-based flow cytometry (reference value: 16%); type: functional
[21] = test system: PC-3; assay: Induction of apoptosis is human PC3 cells assessed as live cells at 5 uM after 16 hrs by F2N12S/CYTOX AADvanced double-staining based by flow cytometry (reference value: 88%); type: functional
[22] = test system: PC-3; assay: Induction of apoptosis is human PC3 cells assessed as live cells at 50 uM after 16 hrs by F2N12S/CYTOX AADvanced double-staining based by flow cytometry (reference value: 88%); type: functional
[23] = test system: PC-3; assay: Induction of apoptosis is human PC3 cells assessed as live cells at 30 uM after 16 hrs by F2N12S/CYTOX AADvanced double-staining based by flow cytometry (reference value: 88%); type: functional
[24] = test system: PC-3; assay: Induction of apoptosis is human PC3 cells assessed as late apoptotic/necrotic cells at 100 uM after 16 hrs by F2N12S/CYTOX AADvanced double-staining based by flow cytometry (reference value: 9%); type: functional

## CCCCN(CCCC)CCCCCOc1c(-c2ccc(OC)c(OC)c2)oc2ccccc2c1=O
[1]
  Ratio IC50: 102
[2]
  Ratio IC50: 41

## COc1ccc(-c2oc3ccccc3c(=O)c2OCCCCN2CCOCC2)cc1OC
[1]
  Ratio IC50: 45
[2]
  Ratio IC50: 24

## COc1ccc(-c2oc3ccccc3c(=O)c2OCCCN2CCOCC2)cc1OC
[1]
  Ratio IC50: 38
[2]
  Ratio IC50: 14

## CCCCN(CCCC)CCCCOc1c(-c2ccc(OC)c(OC)c2)oc2ccccc2c1=O
[1]
  Ratio IC50: 152
[2]
  Ratio IC50: 47

## CCCCCOc1c(-c2ccc(OC)c(OC)c2)oc2ccccc2c1=O
[1]
  Ratio IC50: 24
[2]
  Ratio IC50: 14

## CCOc1c(-c2ccc(OC)c(OC)c2)oc2ccccc2c1=O
[1]
  Ratio IC50: 30
[2]
  Ratio IC50: 21

## CCCOc1c(-c2ccc(OC)c(OC)c2)oc2ccccc2c1=O
[1]
  Ratio IC50: 41
[2]
  Ratio IC50: 32

## COc1ccc(-c2oc3ccccc3c(=O)c2OC)cc1OC
[1]
  Ratio IC50: 14
[2]
  Ratio IC50: 12.5

## CCCCN(CCCC)CCCOc1c(-c2ccc(OC)c(OC)c2)oc2ccccc2c1=O
[3]
  Activity: 89%
[4]
  Activity: 4%
[5]
  Activity: Dose-dependent effect
[6]
  Activity: 94%
[7]
  Activity: 0%
[1]
  Ratio IC50: 292
[8]
  Activity: 53.8%
[9]
  Activity: 88%
[10]
  Activity: 3%
[11]
  Activity: 5%
[12]
  Activity: 5%
[2]
  Ratio IC50: 84
[13]
  Activity: 61.3%
[14]
  Activity: 6%
[15]
  Activity: 39%
[16]
  Activity: 32%
[17]
  Activity: 15%
[18]
  Activity: 11%
[19]
  Activity: Non-Toxic
[20]
  Activity: 25.1%
[21]
  Activity: 50%
[22]
  Activity: 0%
[23]
  Activity: 1%
[24]
  Activity: 61%

## COc1ccc(-c2oc3ccccc3c(=O)c2OC(C)C)cc1OC
[1]
  Ratio IC50: 12
[2]
  Ratio IC50: 20

## CCCCCCOc1c(-c2ccc(OC)c(OC)c2)oc2ccccc2c1=O
[1]
  Ratio IC50: 29
[2]
  Ratio IC50: 16

## CCCCOc1c(-c2ccc(OC)c(OC)c2)oc2ccccc2c1=O
[1]
  Ratio IC50: 24
[2]
  Ratio IC50: 25

## COc1ccc(-c2oc3ccccc3c(=O)c2OCCCCCN2CCOCC2)cc1OC
[1]
  Ratio IC50: 91
[2]
  Ratio IC50: 26

## CCCCCCCOc1c(-c2ccc(OC)c(OC)c2)oc2ccccc2c1=O
[1]
  Ratio IC50: 5
[2]
  Ratio IC50: 5

## COc1ccc(-c2oc3ccccc3c(=O)c2O)cc1OC [3-HYDROXY-3',4'-DIMETHOXYFLAVONE]
[19]
  Activity: Non-Toxic

Reference: ChEMBL document CHEMBL4425187, “A new class of flavonol-based anti-prostate cancer agents: Design, synthesis, and evaluation in cell models” (Bioorg Med Chem Lett, 2016)
